Test results from ChEMBL document CHEMBL4680220, “Synthesis and biological evaluation of acridine-based histone deacetylase inhibitors as multitarget agents against Alzheimer's disease” (Eur J Med Chem, 2020).

Experiments:
[1] = target: T1, Amyloid-beta precursor protein (Homo sapiens, UniProt P05067); experiment: Inhibition of amyloid beta (1 to 42) (unknown origin) self aggregation after 24 hrs by thioflavin-T fluorescence method
Summary of the method: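 ThT aggregation assay. Compound at varying concentrations combined with 10 µM Aβ1-42 (1 mM DMSO stock), 10 µM ThT, 1 mM EDTA in 50 mM phosphate buffer (150 mM NaCl, pH 7.4). Incubated 24 h at 37 °C with shaking at 700 rpm; fluorescence ex 440/em 486 nm. 0.1% DMSO wells = 100% aggregation; compound wells without Aβ = background. IC50 from triplicates.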

[2] = target: T2, Protein deacetylase HDAC6 (Homo sapiens, UniProt Q9UBN7); experiment: Inhibition of recombinant human full-length N-terminal GST-tagged HDAC6 expressed in baculovirus infected Sf9 insect cells using Boc-Lys(Ac)-AMC as substrate preincubated for 5 mins followed by substrate addition and measured after 30 mins by fluorescence assay
T2 sequence (Q9UBN7 whole entry): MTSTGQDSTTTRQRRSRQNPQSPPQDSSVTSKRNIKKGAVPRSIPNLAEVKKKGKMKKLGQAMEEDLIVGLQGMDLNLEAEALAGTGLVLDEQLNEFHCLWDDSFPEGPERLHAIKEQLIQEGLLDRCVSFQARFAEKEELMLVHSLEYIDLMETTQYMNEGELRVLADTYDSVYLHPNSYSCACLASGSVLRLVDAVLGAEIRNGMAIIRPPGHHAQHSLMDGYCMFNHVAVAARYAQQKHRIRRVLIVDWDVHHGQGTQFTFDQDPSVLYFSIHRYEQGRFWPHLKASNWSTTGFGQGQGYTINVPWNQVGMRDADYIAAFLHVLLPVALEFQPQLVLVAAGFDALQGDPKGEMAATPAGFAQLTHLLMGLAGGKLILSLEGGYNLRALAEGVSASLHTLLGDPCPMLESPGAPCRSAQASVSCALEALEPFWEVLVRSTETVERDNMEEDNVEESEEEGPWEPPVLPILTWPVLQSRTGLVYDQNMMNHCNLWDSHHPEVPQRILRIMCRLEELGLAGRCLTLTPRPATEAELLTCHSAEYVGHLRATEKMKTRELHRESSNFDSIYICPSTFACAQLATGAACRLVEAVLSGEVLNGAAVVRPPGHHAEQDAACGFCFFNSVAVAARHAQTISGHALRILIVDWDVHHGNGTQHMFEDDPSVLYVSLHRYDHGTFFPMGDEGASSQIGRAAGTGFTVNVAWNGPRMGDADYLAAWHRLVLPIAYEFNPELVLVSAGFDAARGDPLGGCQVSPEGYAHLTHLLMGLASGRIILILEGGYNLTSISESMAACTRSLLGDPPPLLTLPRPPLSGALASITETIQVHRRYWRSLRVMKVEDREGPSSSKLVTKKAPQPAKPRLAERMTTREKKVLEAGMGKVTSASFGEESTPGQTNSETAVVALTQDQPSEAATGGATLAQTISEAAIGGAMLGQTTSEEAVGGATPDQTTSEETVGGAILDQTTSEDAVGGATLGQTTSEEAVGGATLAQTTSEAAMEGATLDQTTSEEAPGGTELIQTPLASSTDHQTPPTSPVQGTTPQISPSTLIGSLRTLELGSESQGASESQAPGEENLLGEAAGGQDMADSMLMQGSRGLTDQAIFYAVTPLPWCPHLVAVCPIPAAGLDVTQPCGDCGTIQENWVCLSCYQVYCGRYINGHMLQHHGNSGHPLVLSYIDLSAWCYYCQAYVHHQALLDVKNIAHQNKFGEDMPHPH

Acetylcholinesterase = Acetylcholinesterase (Homo sapiens, UniProt P22303); experiment: Inhibition of recombinant human C-terminal 6His-tagged AChE (Glu32 to Leu614 residues) expressed in CHO cells using acetylthiocholine iodide as substrate preincubated for 5 mins measured after 15 mins by DTNB reagent based assay
Acetylcholinesterase, sequence (P22303 whole entry): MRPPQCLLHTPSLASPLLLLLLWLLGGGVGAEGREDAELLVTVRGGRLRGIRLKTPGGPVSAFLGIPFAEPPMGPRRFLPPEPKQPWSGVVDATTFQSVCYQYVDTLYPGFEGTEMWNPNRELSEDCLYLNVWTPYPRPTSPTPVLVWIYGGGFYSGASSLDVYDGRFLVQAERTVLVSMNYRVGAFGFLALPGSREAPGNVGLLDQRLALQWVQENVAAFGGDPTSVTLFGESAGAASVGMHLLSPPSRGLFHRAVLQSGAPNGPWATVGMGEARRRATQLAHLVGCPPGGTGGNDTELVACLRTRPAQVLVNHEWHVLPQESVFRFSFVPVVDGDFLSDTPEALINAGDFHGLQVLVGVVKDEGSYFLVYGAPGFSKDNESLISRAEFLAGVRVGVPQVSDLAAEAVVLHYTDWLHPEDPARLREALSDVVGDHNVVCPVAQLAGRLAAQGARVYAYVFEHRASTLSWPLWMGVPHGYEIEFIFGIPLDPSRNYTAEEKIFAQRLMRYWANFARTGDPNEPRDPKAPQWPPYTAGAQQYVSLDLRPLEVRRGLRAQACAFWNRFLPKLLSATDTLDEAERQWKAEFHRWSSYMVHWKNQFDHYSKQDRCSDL
Summary of the method: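 Enzyme, compounds, acetylthiocholine iodide and DTNB diluted in 100 mM phosphate buffer pH 7.4. AChE was preincubated with the compound at varying concentrations for 5 min at 37 °C. The reaction was started with 1 mM ATCI solution and run 15 min at 37 °C. 2 mM DTNB solution was then added for 5 min. Absorbance read at 412 nm. IC50 set 0.1% DMSO wells as 100% and no-enzyme wells as 0%. Run in triplicate.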

Histone deacetylase 4 = Histone deacetylase 4 (Homo sapiens, UniProt P56524); experiment: Inhibition of recombinant human N-terminal GST-tagged/C-terminal His-tagged HDAC4 (627 to 1084 residues) expressed in baculovirus expression system using Boc-Lys(TFA)-AMC as substrate preincubated for 5 mins followed by substrate addition and measured after 30 mins by fluorescence assay
Histone deacetylase 4, sequence (P56524 whole entry, the tested form may be a part): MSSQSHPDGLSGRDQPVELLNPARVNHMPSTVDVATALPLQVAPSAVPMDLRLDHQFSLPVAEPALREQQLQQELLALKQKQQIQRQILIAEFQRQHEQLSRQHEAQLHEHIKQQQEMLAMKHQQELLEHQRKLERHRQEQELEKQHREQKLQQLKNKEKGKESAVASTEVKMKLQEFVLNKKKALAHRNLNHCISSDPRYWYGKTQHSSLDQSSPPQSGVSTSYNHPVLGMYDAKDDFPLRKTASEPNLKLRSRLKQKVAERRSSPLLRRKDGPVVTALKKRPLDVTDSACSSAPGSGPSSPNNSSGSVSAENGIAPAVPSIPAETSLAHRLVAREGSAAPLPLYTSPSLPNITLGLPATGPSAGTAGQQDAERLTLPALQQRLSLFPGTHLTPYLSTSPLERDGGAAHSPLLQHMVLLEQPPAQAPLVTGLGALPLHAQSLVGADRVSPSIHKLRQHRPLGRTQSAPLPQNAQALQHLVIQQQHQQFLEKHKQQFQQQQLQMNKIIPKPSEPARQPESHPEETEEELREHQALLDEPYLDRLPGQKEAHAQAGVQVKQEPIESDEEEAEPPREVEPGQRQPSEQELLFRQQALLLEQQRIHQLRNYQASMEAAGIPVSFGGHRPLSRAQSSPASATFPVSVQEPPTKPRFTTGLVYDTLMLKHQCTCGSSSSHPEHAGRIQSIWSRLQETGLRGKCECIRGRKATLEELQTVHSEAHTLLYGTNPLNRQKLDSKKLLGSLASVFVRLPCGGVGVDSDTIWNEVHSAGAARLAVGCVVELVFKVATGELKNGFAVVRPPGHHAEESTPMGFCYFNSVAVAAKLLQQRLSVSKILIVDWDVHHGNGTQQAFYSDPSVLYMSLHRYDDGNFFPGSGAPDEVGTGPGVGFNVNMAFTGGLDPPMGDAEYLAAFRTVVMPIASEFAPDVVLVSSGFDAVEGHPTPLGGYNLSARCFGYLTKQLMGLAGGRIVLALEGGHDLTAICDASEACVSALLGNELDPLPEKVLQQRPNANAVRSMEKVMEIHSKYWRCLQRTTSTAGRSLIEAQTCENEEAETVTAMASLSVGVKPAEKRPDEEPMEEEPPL

Histone deacetylase 5 = Histone deacetylase 5 (Homo sapiens, UniProt Q9UQL6); experiment: Inhibition of recombinant human C-terminal His-tagged HDAC5 (656 to 1122 residues) expressed in baculovirus infected Sf9 insect cells using fluorogenic HDAC 2A substrate preincubated for 5 mins followed by substrate addition and measured after 30 mins by fluorescence assay
Histone deacetylase 5, sequence (Q9UQL6 whole entry, the tested form may be a part): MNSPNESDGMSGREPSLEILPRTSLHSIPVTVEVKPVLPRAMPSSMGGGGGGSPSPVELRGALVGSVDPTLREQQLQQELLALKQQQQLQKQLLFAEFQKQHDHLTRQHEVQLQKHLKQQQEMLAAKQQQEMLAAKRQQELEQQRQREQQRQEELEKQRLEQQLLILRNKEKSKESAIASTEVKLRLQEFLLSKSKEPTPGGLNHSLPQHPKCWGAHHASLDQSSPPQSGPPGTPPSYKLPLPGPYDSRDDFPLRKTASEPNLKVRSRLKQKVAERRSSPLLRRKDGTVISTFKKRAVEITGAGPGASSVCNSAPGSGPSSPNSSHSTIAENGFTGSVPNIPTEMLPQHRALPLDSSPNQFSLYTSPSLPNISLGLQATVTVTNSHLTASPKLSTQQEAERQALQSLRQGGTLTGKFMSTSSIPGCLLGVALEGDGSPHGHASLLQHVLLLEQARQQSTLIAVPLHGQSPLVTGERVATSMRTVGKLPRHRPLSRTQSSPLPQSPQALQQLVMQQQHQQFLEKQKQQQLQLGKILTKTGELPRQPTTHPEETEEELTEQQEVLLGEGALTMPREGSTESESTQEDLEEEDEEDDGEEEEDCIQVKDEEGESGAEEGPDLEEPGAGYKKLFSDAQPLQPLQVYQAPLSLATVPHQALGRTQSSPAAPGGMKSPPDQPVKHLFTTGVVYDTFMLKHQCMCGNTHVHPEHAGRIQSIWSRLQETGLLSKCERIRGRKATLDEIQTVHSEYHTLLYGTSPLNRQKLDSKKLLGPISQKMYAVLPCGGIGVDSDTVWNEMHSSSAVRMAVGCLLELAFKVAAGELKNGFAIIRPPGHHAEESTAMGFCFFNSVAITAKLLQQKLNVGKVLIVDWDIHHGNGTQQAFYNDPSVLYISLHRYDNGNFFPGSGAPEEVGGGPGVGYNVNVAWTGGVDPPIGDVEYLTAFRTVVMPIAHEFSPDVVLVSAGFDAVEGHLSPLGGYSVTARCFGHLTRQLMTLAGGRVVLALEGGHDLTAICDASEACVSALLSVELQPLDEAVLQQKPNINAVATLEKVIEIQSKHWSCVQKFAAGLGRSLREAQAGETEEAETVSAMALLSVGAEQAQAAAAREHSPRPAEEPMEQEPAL

[3] = target: Class 1 histone deacetylase (Homo sapiens, UniProt Q13547+O15379+Q92769+Q9BY41); experiment: Inhibition of class 1 HDAC in human HeLa cell nuclear extract using Boc-Lys(Ac)-AMC as substrate preincubated for 5 mins followed by substrate addition and measured after 30 mins by fluorescence assay; type: cell-based
[4] = target: T1, Amyloid-beta precursor protein; experiment: Disaggregation of self-induced amyloid beta (1 to 42) (unknown origin) preformed fibrils at 10 uM measured after 24 hrs by thioflavin-T fluorescence assay relative to control
Summary of the method: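 Aβ1-42 (10 µM) with 10 µM ThT and 1 mM EDTA in 50 mM phosphate buffer (150 mM NaCl, pH 7.4) pre-aggregated 24 h at 37 °C, 700 rpm; fluorescence read (ex 440/em 486 nm). Compound then added and incubated a further 24 h at 37 °C before re-reading. Disaggregation = (first − second reading)/first reading. Triplicate.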

Histone deacetylase 9 = Histone deacetylase 9 (Homo sapiens, UniProt Q9UKV0); experiment: Inhibition of recombinant human C-terminal His-tagged HDAC9 (604 to 1066 residues) expressed in baculovirus infected Sf9 cells using fluorogenic HDAC 2A substrate preincubated for 5 mins followed by substrate addition and measured after 30 mins by fluorescence assay
Histone deacetylase 9, sequence (Q9UKV0 whole entry, the tested form may be a part): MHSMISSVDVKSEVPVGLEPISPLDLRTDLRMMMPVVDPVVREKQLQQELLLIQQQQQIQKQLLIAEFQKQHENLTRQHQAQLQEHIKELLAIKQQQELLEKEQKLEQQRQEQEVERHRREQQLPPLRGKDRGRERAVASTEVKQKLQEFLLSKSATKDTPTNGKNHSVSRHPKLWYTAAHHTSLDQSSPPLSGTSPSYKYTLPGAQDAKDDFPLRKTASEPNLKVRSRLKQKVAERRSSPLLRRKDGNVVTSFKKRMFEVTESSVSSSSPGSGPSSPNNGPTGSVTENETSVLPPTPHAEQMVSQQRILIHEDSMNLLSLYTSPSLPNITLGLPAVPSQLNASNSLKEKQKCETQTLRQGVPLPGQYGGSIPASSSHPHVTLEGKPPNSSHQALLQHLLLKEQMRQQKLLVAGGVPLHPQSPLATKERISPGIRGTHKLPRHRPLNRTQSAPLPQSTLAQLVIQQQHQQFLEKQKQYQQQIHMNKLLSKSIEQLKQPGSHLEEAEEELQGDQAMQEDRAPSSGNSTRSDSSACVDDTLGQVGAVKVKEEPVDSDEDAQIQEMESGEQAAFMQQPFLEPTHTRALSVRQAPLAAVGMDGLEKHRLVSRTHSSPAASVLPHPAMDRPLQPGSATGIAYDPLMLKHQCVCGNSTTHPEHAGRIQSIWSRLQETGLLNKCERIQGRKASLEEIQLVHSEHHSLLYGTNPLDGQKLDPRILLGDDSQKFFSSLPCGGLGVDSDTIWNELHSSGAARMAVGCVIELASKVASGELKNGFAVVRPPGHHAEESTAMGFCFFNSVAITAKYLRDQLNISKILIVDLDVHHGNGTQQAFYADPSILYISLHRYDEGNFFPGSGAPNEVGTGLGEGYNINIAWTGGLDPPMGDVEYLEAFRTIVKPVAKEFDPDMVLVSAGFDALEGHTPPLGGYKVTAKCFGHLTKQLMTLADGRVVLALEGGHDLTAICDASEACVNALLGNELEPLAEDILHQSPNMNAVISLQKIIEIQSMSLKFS

Histone deacetylase 7 = target: T3, Histone deacetylase 7 (Homo sapiens, UniProt Q8WUI4); experiment: Inhibition of recombinant human N-terminal GST-tagged HDAC7 (518 to end residues) expressed in baculovirus infected Sf9 cells using fluorogenic HDAC 2A substrate preincubated for 5 mins followed by substrate addition and measured after 30 mins by fluorescence assay
T3 sequence (Q8WUI4 whole entry): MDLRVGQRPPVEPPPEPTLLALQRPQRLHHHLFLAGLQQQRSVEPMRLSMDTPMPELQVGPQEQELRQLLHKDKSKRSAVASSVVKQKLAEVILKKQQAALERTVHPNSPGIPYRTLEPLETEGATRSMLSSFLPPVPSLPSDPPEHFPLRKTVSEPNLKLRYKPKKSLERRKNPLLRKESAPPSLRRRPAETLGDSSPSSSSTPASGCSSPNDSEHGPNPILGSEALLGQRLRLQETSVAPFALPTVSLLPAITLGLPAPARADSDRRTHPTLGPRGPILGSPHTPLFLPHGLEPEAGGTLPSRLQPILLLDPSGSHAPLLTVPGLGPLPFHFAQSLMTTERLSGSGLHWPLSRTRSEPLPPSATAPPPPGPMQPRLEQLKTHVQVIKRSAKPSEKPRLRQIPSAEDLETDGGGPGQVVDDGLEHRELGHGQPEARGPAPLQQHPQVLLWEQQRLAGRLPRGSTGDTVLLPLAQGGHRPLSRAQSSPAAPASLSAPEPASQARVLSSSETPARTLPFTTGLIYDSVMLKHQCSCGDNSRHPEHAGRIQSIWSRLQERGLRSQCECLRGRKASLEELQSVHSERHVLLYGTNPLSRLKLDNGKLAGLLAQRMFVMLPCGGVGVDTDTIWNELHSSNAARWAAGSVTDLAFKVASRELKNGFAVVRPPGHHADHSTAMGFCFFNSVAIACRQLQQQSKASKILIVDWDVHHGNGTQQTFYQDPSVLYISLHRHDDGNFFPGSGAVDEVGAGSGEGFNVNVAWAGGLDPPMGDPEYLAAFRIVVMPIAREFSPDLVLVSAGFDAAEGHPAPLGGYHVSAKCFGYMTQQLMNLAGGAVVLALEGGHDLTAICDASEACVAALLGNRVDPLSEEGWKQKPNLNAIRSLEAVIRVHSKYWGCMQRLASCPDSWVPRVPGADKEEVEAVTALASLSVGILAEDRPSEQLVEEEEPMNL

[5] = Intrinsic clearance in human liver microsomes at 1 uM preincubated for 3 mins followed by NADPH addition and measured up to 60 mins by LC-MS/MS analysis; type: ADME, Microsome; conditions: 1 h, time <=63 min
Summary of the method: (§1)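 Mixed-gender human liver microsomes with test article at 1 µM final. Testosterone (5 µM) run separately as control. Mixture without cofactor equilibrated 3 min at 37 °C in a shaking water bath, then started with cofactor. Aliquots taken at 0, 10, 20, 30 and 60 min. CLint = k/P, where k is the elimination rate constant and P is the incubation protein concentration.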

[6] = Half life in human liver microsomes at 1 uM preincubated for 3 mins followed by NADPH addition and measured up to 60 mins by LC-MS/MS analysis; type: ADME, Microsome; conditions: time <=63 min; summary of the method: as §1
[7] = Elimination rate constant in human liver microsomes at 1 uM preincubated for 3 mins followed by NADPH addition and measured up to 60 mins by LC-MS/MS analysis; type: ADME, Microsome; conditions: time <=63 min; summary of the method: as §1

T1 sequence (P05067 whole entry): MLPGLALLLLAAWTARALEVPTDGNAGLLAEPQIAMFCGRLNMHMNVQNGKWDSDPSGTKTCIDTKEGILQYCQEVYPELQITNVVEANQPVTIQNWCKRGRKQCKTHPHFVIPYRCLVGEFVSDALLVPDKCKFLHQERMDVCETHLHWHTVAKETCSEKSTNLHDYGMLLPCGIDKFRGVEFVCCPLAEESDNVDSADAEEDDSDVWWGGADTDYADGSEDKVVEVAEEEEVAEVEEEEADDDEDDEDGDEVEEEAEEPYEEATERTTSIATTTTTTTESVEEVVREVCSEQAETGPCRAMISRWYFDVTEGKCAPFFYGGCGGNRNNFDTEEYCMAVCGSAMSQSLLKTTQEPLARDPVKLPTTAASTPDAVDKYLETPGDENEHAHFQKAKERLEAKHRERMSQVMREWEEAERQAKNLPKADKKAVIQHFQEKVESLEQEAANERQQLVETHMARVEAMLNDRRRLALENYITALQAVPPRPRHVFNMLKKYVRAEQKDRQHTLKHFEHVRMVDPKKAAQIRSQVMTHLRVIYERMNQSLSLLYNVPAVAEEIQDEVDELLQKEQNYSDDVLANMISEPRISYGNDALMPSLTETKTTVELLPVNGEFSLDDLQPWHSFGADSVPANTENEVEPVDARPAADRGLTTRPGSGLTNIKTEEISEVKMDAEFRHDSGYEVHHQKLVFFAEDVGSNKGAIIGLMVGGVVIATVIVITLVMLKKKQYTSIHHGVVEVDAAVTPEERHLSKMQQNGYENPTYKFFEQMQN

SMILES | IC50 [1] | IC50 [2] | IC50 (Acetylcholinesterase) | IC50 (Histone deacetylase 4) | IC50 (Histone deacetylase 5) | IC50 [3] | inhibition [4] | IC50 (Histone deacetylase 9) | IC50 (Histone deacetylase 7) | CLint [5] | half-life at 1 µM [6] | k el at 1 h, 1 µM [7]
O=C(NO)c1ccc(Nc2c3ccccc3nc3ccc(F)cc23)cc1 | > 20 µM | 29 nM | 600 nM | 3.04 µM | 0.69 µM | 0.25 µM | 38% | 0.52 µM |  |  |  | 
O=C(CCc1ccc(Nc2c3ccccc3nc3ccccc23)cc1)NO |  | 140 nM |  | 7.06 µM | 2.58 µM | 0.1 µM |  | 29 µM |  |  |  | 
O=C(NO)c1ccc(Nc2c3c(nc4ccccc24)CCCC3)cc1 | > 20 µM | 3550 nM | 1970 nM | > 40 µM | 17.5 µM | > 40 µM | 0% | > 40 µM | > 40 µM |  |  | 
O=C(CCCCCCC(=O)Nc1ccccc1)NO [VORINOSTAT] | > 20 µM |  |  |  |  |  | 0% |  |  |  |  | 
O=C(NO)c1ccc(Nc2ccnc3ccccc23)cc1 | > 20 µM | 39 nM | 830 nM | > 40 µM | 3.37 µM | 0.6 µM | 0% | 13.2 µM |  |  |  | 
C[C@]12CC[C@H]3[C@@H](CCC4=CC(=O)CC[C@@]43C)[C@@H]1CC[C@@H]2O [TESTOSTERONE] |  |  |  |  |  |  |  |  |  | 0.054 mL/min/mg | 25.7 min | 0.00045 s⁻¹
c1ccc2nc3ccccc3cc2c1 [ACRIDINE] |  |  | 6840 nM |  |  |  |  |  |  |  |  | 
O=C(Cc1ccc(Nc2c3ccccc3nc3ccccc23)cc1)NO |  | 74 nM |  | 26.6 µM | 1.66 µM | 2.07 µM |  | 6.42 µM | 1.94 µM |  |  | 
O=c1c(O)c(-c2ccc(O)cc2O)oc2cc(O)cc(O)c12 [MORIN] | 8.5 µM |  |  |  |  |  |  |  |  |  |  | 
O=C(NO)c1ccc(Nc2c3ccccc3nc3ccc(OC(F)(F)F)cc23)cc1 | 3.5 µM | 29 nM | 3650 nM | 14.7 µM | 15.8 µM | 0.67 µM | 53% | 31.1 µM |  |  |  | 
COc1ccc2nc3cc(Cl)ccc3c(Nc3ccc(C(=O)NO)cc3)c2n1 | 34.9 µM | 340 nM | 9250 nM | > 40 µM | 15.2 µM | 0.8 µM | 53% | > 40 µM |  |  |  | 
O=C(NO)c1ccc(Nc2c3ccccc3nc3ccc(OCc4ccccc4)cc23)cc1 | 3 µM | 220 nM | 2640 nM | 1.21 µM | 0.43 µM | 3.5 µM | 57% | 1.25 µM | 3.1 µM |  |  | 
COc1cc2nc3ccccc3c(Nc3ccc(C(=O)NO)cc3)c2c(OC)c1OC | 13 µM | 160 nM | 640 nM | 15.7 µM | 4.23 µM | 0.81 µM | 42% | 4.95 µM | 4.57 µM |  |  | 
O=C(NO)c1cccc(Nc2c3ccccc3nc3ccccc23)c1 |  | 4690 nM |  | 29.4 µM | 20.8 µM | > 40 µM |  | 12.2 µM |  |  |  | 
